In assay [1] the target is C-terminal domain of human centrin 1 T138E (human). Nature of the assay: ITC. For orientation: Isothermal titration calorimetry measures the heat released or taken up as one component is titrated into another.
Assay [2] has as its target C-terminal domain of human centrin 1 T138D (human). Nature of the assay: ITC.
The target in assay [3] is C-terminal domain of human centrin 1 T138E (human). Briefly: ITC. This is another data set of the same source.
The target in assay [4] is C-terminal domain of human centrin 1 T138D (human). Nature of the assay: ITC. This is another data set of the same source.
The test system of a further assay is C-HsCen1-T138E. Briefly: ITC, peptide binding to C-HsCen1-T138E. Further details: species or system human. The conditions noted are these: C-HsCen1-T138E versus C-HsCen1; +Ca2+ (Fig. S3). The gist of the method:
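Binding measured by ITC at 30 °C. Cell contained E. coli-expressed, heat-treated, chromatographically purified centrin at 10 μM. N-acetylated, C-amidated target peptide at 100 μM was injected in 8–10 μL steps. Buffer was 50 mM MOPS, 100 mM NaCl, pH 7.5 with 1 mM CaCl₂. The first 2 μL injection was discarded. Baseline-corrected integrated heats were fitted for n, Ka and ΔH. Peptide-into-buffer injections gave dilution heat.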

Assay [5] deals with HsCen1 (full-length human centrin 1). Briefly: ITC, peptide binding to full-length HsCen1. To be noted: centrin 1. The gist of the method: (§1)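 Recombinant human centrin (full-length or C-terminal domain; Asp variants made by double-PCR mutagenesis) was expressed in E. coli BL21(DE3), heat-treated at 63 °C, then purified by ion-exchange, phenyl and gel-filtration chromatography. ITC at 30 °C: 10 μM centrin titrated with 100 μM N-acetylated, C-amidated peptide in 50 mM MOPS, 100 mM NaCl, pH 7.5, plus 1 mM CaCl₂ or 2 mM EDTA. Dilution heats subtracted; data fitted for n, Ka and ΔH.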

Assay [6] relates to HsC1P (human centrin 1 phosphorylated by CK2 at T138). Briefly: ITC, peptide binding to CK2-phosphorylated HsCen1. To be noted: EDTA / absence of Ca2+; phosphorylated versus unphosphorylated centrin 1.
Another assay has as its system C-HsCen2-S158D. Briefly: ITC, peptide binding to C-HsCen2 S158D. Also noted: species or system human. To be noted: absence of Ca2+; versus C-HsCen2 wild type. The method, boiled down:
as §1

The test system of the next assay is C-HsCen2 T138D-S158D. Nature of the assay: ITC, peptide binding to C-HsCen2 T138D-S158D. The conditions noted are these: versus C-HsCen2 wild type. Further details: species or system human. The gist of the method:
as §1

For assay [7], the system named is HsCen1-T138D (phosphomimetic human centrin 1). Nature of the assay: ITC, peptide binding to HsCen1-T138D. The conditions noted are these: EDTA; HsCen1-T138D versus HsCen1.
The test system of a further assay is C-HsCen2-T138D. Nature of the assay: ITC, peptide binding to C-HsCen2 T138D. Also noted: species or system human. The conditions noted are these: versus C-HsCen2 wild type. The gist of the method:
as §1

In the next assay the test system is C-HsCen1-T138D. Nature of the assay: ITC, peptide binding to C-HsCen1-T138D. Also noted: species or system human. To be noted: EDTA; C-HsCen1-T138D versus C-HsCen1. The gist of the method:
as §1

The target of assay [8] is T1, human centrin 1 T138D, full-length (human, UniProt Q12798 1-172, T138D).
T1 sequence: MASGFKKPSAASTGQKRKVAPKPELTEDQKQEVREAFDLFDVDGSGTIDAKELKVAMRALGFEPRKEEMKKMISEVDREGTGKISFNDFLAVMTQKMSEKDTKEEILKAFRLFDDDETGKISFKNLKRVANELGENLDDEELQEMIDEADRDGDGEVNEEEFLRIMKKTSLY
Briefly: ITC.

Assay [9] concerns the target T2, human centrin 1, full-length (human, UniProt Q12798 1-172).
T2 sequence: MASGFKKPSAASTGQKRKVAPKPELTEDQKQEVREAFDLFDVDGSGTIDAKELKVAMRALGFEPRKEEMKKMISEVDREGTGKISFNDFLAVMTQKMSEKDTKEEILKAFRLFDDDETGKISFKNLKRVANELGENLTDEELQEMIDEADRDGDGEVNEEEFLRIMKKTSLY
Briefly: ITC.

Assay [10] has as its target T3, C-terminal domain of human centrin 2 T138D-S158D (human, UniProt P41208 93-172, T138D | S158D). Briefly: ITC.
Assay [11] deals with T4, C-terminal domain of human centrin 2 (M93-Y172) (human, UniProt P41208 93-172). Nature of the assay: ITC.
T4 sequence (P41208 93-172): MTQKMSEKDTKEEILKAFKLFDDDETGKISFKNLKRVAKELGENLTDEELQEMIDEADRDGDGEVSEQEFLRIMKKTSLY
The target in assay [12] is T5, C-terminal domain of human centrin 2 T138D (human, UniProt P41208 93-172, T138D). Nature of the assay: ITC.
T5 sequence (P41208 93-172 T138D): as the sequence (P41208 93-172) above, with T46D counted along it
Assay [13] addresses T6, C-terminal domain of human centrin 2 S158D (human, UniProt P41208 93-172, S158D). Briefly: ITC.
Assay [14] deals with T1, human centrin 1 T138D, full-length. Briefly: ITC. This is another data set of the same source.
In assay [15] the target is T2, human centrin 1, full-length. Nature of the assay: ITC. This is another data set of the same source.
For assay [16], the target named is T3, C-terminal domain of human centrin 2 …. Nature of the assay: ITC. This is another data set of the same source.
Assay [17] concerns the target T4, C-terminal domain of human centrin 2 …. Briefly: ITC. This is another data set of the same source.
The target in assay [18] is T5, C-terminal domain of human centrin 2 …. Nature of the assay: ITC. The source holds these as a separate data set.
Assay [19] deals with T6, C-terminal domain of human centrin 2 …. Nature of the assay: ITC. The source holds these as a separate data set.
The target in assay [20] is T7, C-terminal domain of human centrin 1 (M93-Y172) (human, UniProt Q12798 93-172). Nature of the assay: ITC.
Assay [21] deals with T7, C-terminal domain of human centrin 1 …. Nature of the assay: ITC. This is another data set of the same source.

Where two headings read alike, the source gives them in different places.

T3 sequence (P41208 93-172 T138D/S158D): as the sequence (P41208 93-172) above, with T46D, S66D counted along it
T6 sequence (P41208 93-172 S158D): as the sequence (P41208 93-172) above, with S66D counted along it

Consider “P17-XPC, 17-residue peptide of human XPC”, for which the Ka in assay [1] stood at 430000 M⁻¹; in assay [2], 4.55e+06 M⁻¹; in assay [3] it was 9.03e+06 M⁻¹; in assay [4], 3.34e+07 M⁻¹. In addition, the dH in assay [1] is -32.6 kcal/mol; in [2] it was -30.2 kcal/mol; in assay [4], -23.6 kcal/mol.
For the molecule 325-MAVATGSWDSFLKIWN-340 [Trd], the “factor of decrease of affinity by the T138E mutation” value in the assay on C-HsCen1-T138E came to 7.
With 677-SQHNRQLLRGALRRWK-692 [R18-Sfi1], the “equilibrium association constant Ka” value in assay [5] (presence of Ca2+, ITC, one-site binding model) is recorded as 2.5 10^8 M^−1. The “factor of reduction of binding by phosphorylation at T138” value in assay [6] was determined as 10.
Regarding 846-NWKLLAKGLLIRERLKR-863 [P17-XPC], the “factor of reduction of affinity by the S158D mutation” value in the assay with C-HsCen2-S158D turned out to be 3.7. Also, in assay [5] (+Ca2+ versus EDTA), the “factor of increase of binding by the presence of Ca2+” value was found to be 5. Also, the “factor of reduction of affinity by the T138D-S158D double mutation” value in the assay with C-HsCen2 T138D-S158D (absence of Ca2+) is recorded as 9; with C-HsCen2 T138D-S158D (presence of Ca2+), 2. In [7], the “factor of reduction of binding by the T138D phosphomimetic mutation” value was 4. The “factor of reduction of affinity by the T138D mutation” value in the assay with C-HsCen2-T138D (absence of Ca2+) is given as 3; in the assay on C-HsCen2-T138D (presence of Ca2+), 2. Besides, the “factor of reduction of binding by phosphorylation at T138” value in assay [6] turned out to be 10. In the assay on C-HsCen1-T138D, the “factor of decrease of affinity by the T138D mutation” value was 2.
Broadly, the stoichiometry N is a count of units in the complex or per binding partner. Turning to Ac-NWKLLAKGLLIRERLKR-NH2 [P17-XPC, 17-residue peptide of human XPC], the Ka was 1.02e+08 M⁻¹ in assay [8]; 5.25e+07 M⁻¹ in assay [9]; 5.27e+07 M⁻¹ in assay [11]; 2.71e+07 M⁻¹ in assay [12]; 4.31e+07 M⁻¹ in assay [13]; 2.9e+06 M⁻¹ in [14]. The Ka was 1.22e+07 M⁻¹ in assay [15]; 800000 M⁻¹ in assay [16]; 7.35e+06 M⁻¹ in assay [17]; 2.5e+06 M⁻¹ in assay [18]; 3.96e+07 M⁻¹ in [20]; 8.25e+06 M⁻¹ in [21]. Further, the dH was -28.5 kcal/mol in assay [8]; -28.4 kcal/mol in assay [9]; -23.9 kcal/mol in [10]; -23.4 kcal/mol in assay [11]; -24 kcal/mol in assay [12]; -23 kcal/mol in assay [13]. Moreover, the dH in [14] was -30.2 kcal/mol; in assay [15] it was -28.4 kcal/mol; in [16], -26.8 kcal/mol; in [17], -29.3 kcal/mol; in assay [18] it was -32.7 kcal/mol; in assay [19], -23.8 kcal/mol. The dH was -23.3 kcal/mol in assay [20] and -28.1 kcal/mol in assay [21]. Moreover, the “stoichiometry N” value in assay [8] was determined as 0.95; in assay [9] it was 1.04; in [10] it was 1.18; in assay [11], 0.81; in assay [12], 0.82; in assay [13], 0.89. The “stoichiometry N” value in [14] stood at 0.92; in assay [15] it was 0.98; in assay [17] it was 0.95; in assay [18], 0.94; in assay [20], 0.93.

The values are drawn from paper PMC4050191 (FEBS Open Bio, 2014).
